Calls of active or inactive are those of the source. No cut-off for these calls is given here.
Experiments:
[1] = biological target: Voltage-gated inwardly rectifying potassium channel KCNH2 (Homo sapiens, UniProt Q12809); test: Inhibition of hERG transfected in HEK293 cells at 10 uM by patch clamp assay; format: toxicity, cell-based; conditions: hek293, 10 µM
MDA-MB-468 [2] = test: Cytotoxicity against human MDA-MB-468 cells assessed as inhibition of cell growth incubated for 72 hrs by MTT assay; format: functional, cell-based; conditions: MDA-MB-468, 72 h
Outline: (§1)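 Cells seeded and grown to 70–80% confluence, then exposed for 72 h to a titration series (0.2–1000 nM). Viability read by MTT relative to untreated cells, with 6 replicates per concentration. IC50 fitted with a Hill-slope model.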

MDA-PCa-118b = test: Antitumor activity against patient derived MDA-PCa-118b cells xenografted in SCID mouse assessed as reduction in tumor burden in femur at 10 mg/kg,ip administration measured after 4 weeks by hematoxylin and eosin staining based analysis; format: functional, organism-based; conditions: Homo sapiens
Outline: (§2)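 AR-PDX 118b cells (1×10^5) injected via intra-femoral artery in male SCID mice (8–9 weeks). After 2 weeks, 10 mg/kg/day ip or vehicle for 4 weeks (n = 9/group). X-ray imaging every two weeks. At the end, femurs CT-scanned (5 per group) with 3D-reconstruction tumor size, and H&E histology used for tumor/femur area ratio.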

MDA-MB-468 [3] = test: Cytotoxicity against human MDA-MB-468 cells assessed as inhibition of cell growth preincubated for 3 to 6 hrs followed by compound washout and incubated for 72 hrs by MTT assay; format: functional, cell-based; conditions: time 3-6 hrs
Outline: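 MDA-MB-468 cells (RPMI 1640, 5% FBS) exposed to compound for varying durations, washed with PBS, then kept in culture to a total of 72 h. Viability read by MTT; EC50 and EC90 determined at each exposure time.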

Endothelin-1 receptor = biological target: T1, Endothelin-1 receptor (Homo sapiens, UniProt P25101); test: Agonist activity at EDNRA (unknown origin) by calcium flux assay; format: toxicity
T1 sequence (P25101 whole entry): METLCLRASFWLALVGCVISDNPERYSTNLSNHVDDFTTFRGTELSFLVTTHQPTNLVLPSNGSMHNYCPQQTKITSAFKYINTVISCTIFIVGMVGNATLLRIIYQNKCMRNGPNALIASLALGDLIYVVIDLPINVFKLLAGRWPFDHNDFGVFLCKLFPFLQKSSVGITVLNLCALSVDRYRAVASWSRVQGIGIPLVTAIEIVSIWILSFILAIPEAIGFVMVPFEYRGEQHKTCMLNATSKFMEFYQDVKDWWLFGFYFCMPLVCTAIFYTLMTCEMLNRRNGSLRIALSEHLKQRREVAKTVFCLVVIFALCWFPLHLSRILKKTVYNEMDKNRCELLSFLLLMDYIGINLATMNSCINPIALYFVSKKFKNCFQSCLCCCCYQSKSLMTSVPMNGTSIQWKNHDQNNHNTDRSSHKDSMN
Outline: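 Tested in a commercial off-target safety screening panel of 78 targets. Values reported as RC50, taken as IC50 except for agonist mode, where RC50 is EC50.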

[4] = Cmax in CD-1 mouse at 10 mg/kg,po administration measured upto 48 hrs by LC-MS/MS analysis; format: ADME, organism-based; conditions: in vivo
Outline: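 Oral gavage in ICR male mice (n = 3); dosing solution 1 mg/mL in 20% DMSO, 16% PEG, 4% dextrose in PBS. Tail-vein blood (10 μL) taken at 15, 30 min and 1, 2, 4, 8, 24, 48 h. Plasma quantified by LC-MS/MS against a 0.5–1000 ng/mL calibration; parameters from a non-compartmental extravascular model.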

[5] = Drug concentration in CD-1 mouse plasma at 37.7 micromol/kg,ip administration measured after 22 hrs by LC-MS/MS analysis; format: ADME, cell-free; conditions: dose 37.7 µmol/kg
Outline: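 Female CD-1 mice (n = 3) dosed ip at 37.7 μmol/kg. Blood (20 μL) taken at 0.25, 5 and 22 h, processed to plasma, and drug quantified by LC-MS/MS.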

MCF7 = test: Cytotoxicity against human MCF7 cells assessed as inhibition of cell growth incubated for 72 hrs by MTT assay; format: functional, cell-based; conditions: MCF7, 72 h
[6] = Clearance in CD-1 mouse at 1 mg/kg,iv administration measured upto 48 hrs by LC-MS/MS analysis; format: ADME, organism-based; conditions: in vivo
Outline: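 Single intravenous bolus in ICR male mice (n = 3, 6 weeks); dosing solution 0.5 mg/mL in 20% DMSO, 16% PEG, 4% dextrose in PBS. Tail-vein blood (10 μL) taken at 2, 5, 15, 30 min and 1, 2, 4, 8, 24, 48 h. Plasma quantified by LC-MS/MS against a 0.5–1000 ng/mL calibration; parameters from non-compartmental analysis.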

[7] = Antitumor activity against patient derived MDA-PCa-118b cells xenografted in SCID mouse assessed as reduction in femur volume at 10 mg/kg,ip administration measured after 4 weeks by CT imaging analysis; format: functional, Homo sapiens; parameters: scale not given: the % may be the effect or the level left; outline: as §2
[8] = Toxicity in SCID mouse orthotopically xenografted with human Panc-1-Luc cells assessed as change in body weight at 10 mg/kg,ip administration once daily for 8 weeks; format: organism-based; conditions: in vivo, 1344 h
Outline: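 Male SCID mice (8 weeks) received orthotopic pancreatic implants of Panc-1-Luc cells (0.5×10^6 per mouse). Mice randomized by luciferase imaging (n=5 per group). From day 8, dosed 10 mg/kg i.p. or solvent vehicle once daily. Body weight recorded weekly; mice euthanized at day 63.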

[9] = biological target: Nuclear receptor coactivator 3 (Homo sapiens) (UniProt Q9Y6Q9); test: Inhibition of recombinant His-tagged SRC-3 (unknown origin) expressed in baculovirus assessed as reduction in recruitment of SRC-3 in ER complex at 0.15 uM incubated for 30 mins by pull-down based western blotting analysis
Outline: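 Purified baculovirus-expressed His-SRC-3-flag (0.1 μg) preincubated with compound or vehicle for 30 min on ice. Then 0.1 μg recombinant ERα and His-p300 plus ERE-containing DNA oligo and 1 μM 17β-estradiol added, 1 h on ice. ER complexes immunoprecipitated with anti-ERα antibody; SRC-3 and p300 detected by western blot.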

PANC-1 = test: Cytotoxicity against human PANC-1 cells assessed as inhibition of cell growth incubated for 72 hrs by MTT assay; format: functional, cell-based; conditions: PANC-1, 72 h; outline: as §1

Sequence of Voltage-gated inwardly rectifying potassium channel KCNH2 (Q12809 whole entry): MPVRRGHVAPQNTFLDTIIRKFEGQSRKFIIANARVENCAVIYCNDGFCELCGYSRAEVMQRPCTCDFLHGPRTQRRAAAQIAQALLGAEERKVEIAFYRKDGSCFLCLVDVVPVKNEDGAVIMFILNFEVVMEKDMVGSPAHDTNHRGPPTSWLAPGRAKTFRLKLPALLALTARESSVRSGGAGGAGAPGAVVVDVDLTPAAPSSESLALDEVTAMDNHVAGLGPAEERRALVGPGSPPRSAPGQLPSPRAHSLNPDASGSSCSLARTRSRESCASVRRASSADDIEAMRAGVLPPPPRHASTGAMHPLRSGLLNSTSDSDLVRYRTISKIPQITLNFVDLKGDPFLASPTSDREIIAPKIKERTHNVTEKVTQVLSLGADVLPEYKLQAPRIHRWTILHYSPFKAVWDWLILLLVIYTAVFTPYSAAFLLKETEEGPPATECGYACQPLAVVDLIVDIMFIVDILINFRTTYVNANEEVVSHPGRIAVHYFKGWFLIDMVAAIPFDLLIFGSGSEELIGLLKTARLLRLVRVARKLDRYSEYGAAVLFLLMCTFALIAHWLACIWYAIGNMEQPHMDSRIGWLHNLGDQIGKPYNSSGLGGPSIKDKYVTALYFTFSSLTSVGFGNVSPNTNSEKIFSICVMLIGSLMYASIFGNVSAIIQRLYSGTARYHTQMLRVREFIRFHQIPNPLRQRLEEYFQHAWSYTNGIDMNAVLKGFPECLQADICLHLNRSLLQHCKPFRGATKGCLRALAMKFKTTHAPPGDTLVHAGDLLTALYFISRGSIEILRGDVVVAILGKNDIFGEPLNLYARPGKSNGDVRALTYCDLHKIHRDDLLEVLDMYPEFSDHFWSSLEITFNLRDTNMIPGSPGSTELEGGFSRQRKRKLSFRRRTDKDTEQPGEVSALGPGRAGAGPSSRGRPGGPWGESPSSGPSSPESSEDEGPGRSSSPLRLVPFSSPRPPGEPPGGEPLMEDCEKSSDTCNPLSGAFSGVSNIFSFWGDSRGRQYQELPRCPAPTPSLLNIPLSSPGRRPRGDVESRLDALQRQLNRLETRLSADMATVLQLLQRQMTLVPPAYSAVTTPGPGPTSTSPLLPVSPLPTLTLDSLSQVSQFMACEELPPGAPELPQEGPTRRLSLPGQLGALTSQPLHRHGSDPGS
Sequence of Nuclear receptor coactivator 3 (Homo sapiens) (Q9Y6Q9 2-1424 limits assumed): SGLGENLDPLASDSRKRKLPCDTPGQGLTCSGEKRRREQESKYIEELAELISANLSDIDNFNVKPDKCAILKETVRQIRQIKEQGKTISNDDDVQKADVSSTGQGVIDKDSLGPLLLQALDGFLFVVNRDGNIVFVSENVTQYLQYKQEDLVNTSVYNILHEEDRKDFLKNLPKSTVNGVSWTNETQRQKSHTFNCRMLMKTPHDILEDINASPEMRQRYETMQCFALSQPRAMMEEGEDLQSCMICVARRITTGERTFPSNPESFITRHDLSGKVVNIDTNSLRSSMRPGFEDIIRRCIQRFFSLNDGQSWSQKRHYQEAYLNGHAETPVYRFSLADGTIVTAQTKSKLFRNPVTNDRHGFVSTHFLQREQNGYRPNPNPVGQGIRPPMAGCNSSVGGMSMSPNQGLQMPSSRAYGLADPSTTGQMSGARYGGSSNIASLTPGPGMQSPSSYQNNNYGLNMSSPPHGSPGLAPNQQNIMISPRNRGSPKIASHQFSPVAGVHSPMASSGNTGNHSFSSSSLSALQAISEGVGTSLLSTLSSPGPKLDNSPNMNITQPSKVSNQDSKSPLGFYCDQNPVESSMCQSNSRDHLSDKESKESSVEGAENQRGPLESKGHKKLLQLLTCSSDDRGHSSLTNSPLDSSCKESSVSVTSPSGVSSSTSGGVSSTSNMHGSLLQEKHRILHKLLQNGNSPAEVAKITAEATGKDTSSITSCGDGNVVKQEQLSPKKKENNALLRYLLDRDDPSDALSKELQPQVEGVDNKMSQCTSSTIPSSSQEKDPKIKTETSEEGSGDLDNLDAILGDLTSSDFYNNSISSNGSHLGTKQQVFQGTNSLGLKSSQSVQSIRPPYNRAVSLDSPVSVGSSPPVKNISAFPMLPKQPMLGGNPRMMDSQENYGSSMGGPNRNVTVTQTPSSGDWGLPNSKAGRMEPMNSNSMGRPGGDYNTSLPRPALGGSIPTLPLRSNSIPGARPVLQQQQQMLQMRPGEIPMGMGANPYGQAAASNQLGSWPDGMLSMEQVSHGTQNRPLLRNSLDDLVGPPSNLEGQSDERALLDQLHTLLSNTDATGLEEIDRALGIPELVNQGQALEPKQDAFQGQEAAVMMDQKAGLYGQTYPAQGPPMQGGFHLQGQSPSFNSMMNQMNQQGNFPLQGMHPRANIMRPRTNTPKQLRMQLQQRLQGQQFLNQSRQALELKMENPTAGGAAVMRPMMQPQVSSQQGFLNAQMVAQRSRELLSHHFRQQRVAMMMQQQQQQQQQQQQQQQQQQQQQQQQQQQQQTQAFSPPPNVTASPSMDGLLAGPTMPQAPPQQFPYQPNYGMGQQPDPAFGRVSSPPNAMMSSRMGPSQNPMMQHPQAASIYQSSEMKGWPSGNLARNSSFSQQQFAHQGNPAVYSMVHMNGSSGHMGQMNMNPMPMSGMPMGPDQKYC

In the case of `C/C(=N\N=c1/[nH]c2cc(F)c(F)cc2n1C)c1ccc(F)cn1`, the “inhibition (INH)” value [1] is reported as “Active”, the IC50 (MDA-MB-468 [2]) is reported as 15 nM and the Activity (MDA-PCa-118b) is reported as “Active”. For the same molecule, the Activity (MDA-MB-468 [3]) was “Active”, the EC50 (Endothelin-1 receptor) was 6400 nM and the Cmax [4] was 217 ng/mL. It also gave a concentration at 22 h [5] of 47 nM, an IC50 (MCF7) of 3.4 nM and a clearance [6] of 22 mL/min/kg. For the same molecule, the Activity [7] was greater than 55%, the Activity [8] was “Non-Toxic” and the inhibition [9] was “Active”. For the same molecule, the IC50 (PANC-1) was 29 nM.

From ChEMBL document CHEMBL5543124, “Lead Compound Development of SRC-3 Inhibitors with Improved Pharmacokinetic Properties and Anticancer Efficacy” (J Med Chem, 2024)
